# An excerpt weighted towards active compounds, which were near 2.1% of everything screened.
# Hck-Nef inh: blocks Nef-activated human Hck kinase; Recombinant Hck-YEEI plus Nef, Z-Lyte FRET kinase assay; inhibition, % at 20 µM; 220,000 compounds, 0.68% hits; AID 463187;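 active means Hck-Nef kinase inhibition above about 50%, limit read from the data; inactive means inhibition below that limit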
# Runt-CBFb FRET: blocks binding of human RUNX1 Runt domain to CBFb; Q01196+Q13951; Cerulean-Runt/Venus-CBFb FRET ratio 530/480, 1 h; inhibition, % at 20 µM; 220,000 compounds, 0.46% hits; AID 1496;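 active means inhibition over about 50% at 20 µM in the single-dose screen, limit read from the data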
# Target sequence (Q01196 whole entry, looked up, the tested form may be a part): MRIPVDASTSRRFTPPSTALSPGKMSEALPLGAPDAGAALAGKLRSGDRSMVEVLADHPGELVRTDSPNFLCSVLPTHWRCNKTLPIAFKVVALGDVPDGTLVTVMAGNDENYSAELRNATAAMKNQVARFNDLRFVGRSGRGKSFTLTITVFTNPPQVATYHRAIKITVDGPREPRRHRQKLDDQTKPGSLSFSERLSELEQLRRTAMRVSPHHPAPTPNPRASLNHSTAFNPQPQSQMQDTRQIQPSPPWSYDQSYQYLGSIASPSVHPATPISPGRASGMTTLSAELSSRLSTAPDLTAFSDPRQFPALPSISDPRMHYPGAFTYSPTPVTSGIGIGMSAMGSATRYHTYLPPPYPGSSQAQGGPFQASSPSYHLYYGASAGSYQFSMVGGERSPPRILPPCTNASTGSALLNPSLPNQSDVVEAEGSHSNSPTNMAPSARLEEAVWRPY
# Target sequence (Q13951 whole entry, looked up, the tested form may be a part): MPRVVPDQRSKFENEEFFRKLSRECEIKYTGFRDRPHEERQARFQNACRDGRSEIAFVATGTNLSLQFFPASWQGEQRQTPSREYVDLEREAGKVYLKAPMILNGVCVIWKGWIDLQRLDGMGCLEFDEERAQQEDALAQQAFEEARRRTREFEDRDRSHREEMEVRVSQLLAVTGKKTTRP
#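 System: Cerulean-labeled Runt domain protein | Quantity: 100 nM of each labeled protein | Schedule: 1 h compound exposure, room temperature | Detection: Fluorescence energy transfer, 422 nm excitation, 530/480 nm emission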
# p97 ATPase inh: blocks human p97 ATPase activity | P55072 | recombinant p97 ATPase, Kinase-Glo ATP luminescence, 3 h | inhibition, % at 8 µM | 220,000 compounds, 0.42% hits | AID 1481; in the data active means inhibition above about 15%
# RanGTP-Impb inh: disruptors of Ran-importin-beta complex formation – biochemical, FRET, CFP-Ran, YFP-importin-beta, homogeneous, primary screen. 300,000 compounds, 1.1% hits. inhibition, % (no concentration beside the values). cell-free CFP-Ran/YFP-importin-beta FRET ratio;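 active means more than half of the replicate wells show a fall in the fluorescence ratio signal beyond about 16%, limit read from the data, passing the limit was not always enough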
# Runt-SMMHC FRET: blocks binding of human RUNX1 Runt domain to CBFb-SMMHC. Cerulean-Runt/Venus-CBFb-SMMHC FRET ratio 530/480, 1 h. inhibition, % at 20 µM. 220,000 compounds, 0.74% hits. AID 1434;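 active means mean inhibition across duplicate retests at 20 µM reaching about 50%, limit read from the data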;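 further: inhibitors lower the FRET ratio by blocking Runt binding to CBFb-SMMHC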
# TbHK1 inh: blocks Trypanosoma brucei hexokinase 1 activity; recombinant TbHK1, G6PDH-coupled NADH A340; inhibition, % at 10 µM; 220,000 compounds, 0.11% hits;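 active means inhibition of 50% or more in the single-dose primary screen; inactive means inhibition below 50%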
# Hck-Nef confirm: Hck-Nef kinase inhibition, confirmation; shares compounds with Hck-Nef inh; Recombinant Hck-YEEI:Nef, Z-Lyte FRET kinase assay; calls only at 10 µM; 1,300 compounds, 28% hits;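 active means average inhibition of at least 50%, with Z-scores no higher than 3 in both the phospho-tyrosine peptide and fluorescence counterscreens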
# Numbers stand for hits; 0 = inactive; - = not tested or not shown; + = active, no number.
SMILES,Hck-Nef inh,Runt-CBFb FRET,p97 ATPase inh,RanGTP-Impb inh,Runt-SMMHC FRET,TbHK1 inh,Hck-Nef confirm
O=S(=O)(c1ccc(Cl)c(C(F)(F)F)c1)N1CCN(CC(O)COc2ccccc2F)CC1 (configuration not stated),-,-,-,0,-,-,-
C/C(=N/NC(=O)c1cc2ccccc2cc1O)C1C(=O)c2ccccc2C1=O,82.3,0,0,0,0,0,+
CCOC(=O)c1c(-c2ccc(C)s2)csc1N,0,0,0,24.4,0,0,-
CCCCCOC(=O)c1c(N)n(CCOC)c2nc3ccccc3nc12,0,0,0,0,114,0,-
Clc1ccc(C2=NN(c3ccccc3)C(c3ccco3)C2)cc1 (configuration not stated),60,0,0,0,0,0,0
CCn1c2ccccc2c2nc3cc(OC)c(OC)cc3nc21,0,0,0,89,0,0,-
O=C(NCCc1ccccn1)c1cc(-c2ccc(Cl)c(Cl)c2Cl)nc2ccccc12,0,0,0,0,0,0,-
COc1ccccc1N1C(=O)C2CC(C)=C(C)CC2C1=O (configuration not stated),0,0,0,0,0,0,-
Nc1nc(N)nc(-c2ccc(Oc3ccccc3)cc2)n1,0,0,0,0,0,0,-
CCOc1ccc(C(=O)C(C)OC(=O)Cn2[nH]c(=O)c3ccccc3c2=O)cc1 (configuration not stated),-,-,-,0,-,-,-
Cc1ccc(S(=O)(=O)c2c(N)n(CC3CCOC3)c3nc4ccccc4nc23)cc1 (configuration not stated),0,0,0,0,0,0,-
COc1cccc2c(=O)c3c(cnn3C)n(C)c12,88.3,0,0,125.8,62.0,0,-
O=C1CN(C(=O)c2ccc(F)cc2)c2ccccc2N1,-,-,-,0,-,-,-
COc1ccccc1-n1cnc2cc(NCc3ccco3)ccc21,0,0,0,0,0,0,-
CC1(C)Cc2c(sc3[nH]c(=S)n(Cc4ccco4)c(=O)c23)CO1,0,0,0,0,0,0,-
COc1ccc(C2=NN(C(=O)c3ccco3)C(c3cc4ccccc4nc3Cl)C2)cc1 (configuration not stated),51,0,0,0,0,0,0
Cc1c(OC(=O)CNC(=O)OC(C)(C)C)ccc2c3c(c(=O)oc12)CCC3,64.0,0,0,-,83.2,0,-
Cc1ccc2c(CN3CCN(Cc4ccccc4)CC3)cc(=O)oc2c1,-,-,-,0,-,-,-
NC(=O)C1CC(=O)N(CCc2ccc(F)cc2)C1 (configuration not stated),-,-,-,0,-,-,-
O=C(/C=C/c1cn(-c2ccccc2)nc1-c1ccccc1)Nc1ccc(C(=O)O)cc1,0,0,0,0,0,0,-
CCN(CC)Cc1c(O)c(Cl)cc2c(C)cc(=O)oc12,+,76.0,0,0,137.6,0,-
COc1ccc(N=Cc2sc(O)c3ccccc23)cc1,0,0,0,0,0,0,-
CCOc1ccccc1CN1CCNC(=O)C1CC(=O)NCc1ccccn1 (configuration not stated),-,-,-,0,-,-,-
Cc1ccc(N=Cc2cc(Cc3ccccc3Cl)cc([N+](=O)[O-])c2O)c(O)c1,55.8,0,0,0,0,0,0
Cc1ccc2occ(C3N[C@H](C(=O)O)CS3)c(=O)c2c1 (some centres not stated),73.2,0,0,0,0,0,0
SMILES,Hck-Nef inh,Runt-CBFb FRET,p97 ATPase inh,RanGTP-Impb inh,Runt-SMMHC FRET,TbHK1 inh,Hck-Nef confirm
Cc1ccc(Sc2ccc([N+](=O)[O-])cc2[N+](=O)[O-])nc1,0,0,0,0,0,0,-
COc1ccccc1NC(=O)C1CCN(C(=O)C2CC(=O)N(c3ccc(C)cc3)C2)CC1 (configuration not stated),-,-,-,0,-,-,-
COc1cc2cc(C(=O)N3CCN(Cc4ccc5c(c4)OCO5)CC3)c(=O)oc2cc1OC,0,0,0,0,55,0,-
Cc1ncc(CO)c(/C=N/NC(=O)c2cc(Br)ccc2O)c1O,0,0,0,0,0,0,-
N#C/C(=C\c1ccc(-c2ccc(C(=O)O)cc2)o1)C(=O)Nc1ccc(F)cc1,-,-,-,0,-,-,-
CCCCNc1c([N+](=O)[O-])ncn1C,0,0,0,0,0,0,-

# Screening data from PubChem.
